RGS4 inh: RGS4 inhibitors, primary screen, cell-based, HEK293 M3R inducible RGS4, calcium flux | Regulator of G-protein signaling 4 (Homo sapiens), P49798 | Fluo-4 calcium flux; hits give high values; triggered by carbachol at its EC20 | B-score at 10 µM | actives 0.45% (n = 310,000);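 active = B-score, a plate-corrected calcium signal, over three deviations above library mean, with baseline fluorescence within five deviations of library mean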;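 also: RGS4 expression induced by doxycycline in cells with stable M3 receptor; B-score is computed from the integrated fluorescence ratio over baseline after carbachol; higher B-score means a larger calcium signal and so more RGS4 inhibition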
Cl transport mod: KCC2 cotransporter modulators, thallium flux, primary screen, cell-based, HEK293 KCC2, FluoZin-2 fluorescence, MLSMR | Solute carrier family 12 member 5 (Homo sapiens), Q9H2X9 | KCC2 cells, thallium flux FluoZin-2 fluorescence | B-score of Tl+ flux slope (higher = more flux/activation; lower = inhibition) at 10 µM | actives 2.2% (n = 190,000) | AID 1456, 2008;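 active = thallium flux slope and its plate-corrected score both differing from the plate sample mean at a set confidence after two filtering rounds, in either direction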;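 also: slope of fluorescence scaled to starting intensity during 10 to 20 s after thallium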
Target sequence (Q9H2X9 whole entry, looked up): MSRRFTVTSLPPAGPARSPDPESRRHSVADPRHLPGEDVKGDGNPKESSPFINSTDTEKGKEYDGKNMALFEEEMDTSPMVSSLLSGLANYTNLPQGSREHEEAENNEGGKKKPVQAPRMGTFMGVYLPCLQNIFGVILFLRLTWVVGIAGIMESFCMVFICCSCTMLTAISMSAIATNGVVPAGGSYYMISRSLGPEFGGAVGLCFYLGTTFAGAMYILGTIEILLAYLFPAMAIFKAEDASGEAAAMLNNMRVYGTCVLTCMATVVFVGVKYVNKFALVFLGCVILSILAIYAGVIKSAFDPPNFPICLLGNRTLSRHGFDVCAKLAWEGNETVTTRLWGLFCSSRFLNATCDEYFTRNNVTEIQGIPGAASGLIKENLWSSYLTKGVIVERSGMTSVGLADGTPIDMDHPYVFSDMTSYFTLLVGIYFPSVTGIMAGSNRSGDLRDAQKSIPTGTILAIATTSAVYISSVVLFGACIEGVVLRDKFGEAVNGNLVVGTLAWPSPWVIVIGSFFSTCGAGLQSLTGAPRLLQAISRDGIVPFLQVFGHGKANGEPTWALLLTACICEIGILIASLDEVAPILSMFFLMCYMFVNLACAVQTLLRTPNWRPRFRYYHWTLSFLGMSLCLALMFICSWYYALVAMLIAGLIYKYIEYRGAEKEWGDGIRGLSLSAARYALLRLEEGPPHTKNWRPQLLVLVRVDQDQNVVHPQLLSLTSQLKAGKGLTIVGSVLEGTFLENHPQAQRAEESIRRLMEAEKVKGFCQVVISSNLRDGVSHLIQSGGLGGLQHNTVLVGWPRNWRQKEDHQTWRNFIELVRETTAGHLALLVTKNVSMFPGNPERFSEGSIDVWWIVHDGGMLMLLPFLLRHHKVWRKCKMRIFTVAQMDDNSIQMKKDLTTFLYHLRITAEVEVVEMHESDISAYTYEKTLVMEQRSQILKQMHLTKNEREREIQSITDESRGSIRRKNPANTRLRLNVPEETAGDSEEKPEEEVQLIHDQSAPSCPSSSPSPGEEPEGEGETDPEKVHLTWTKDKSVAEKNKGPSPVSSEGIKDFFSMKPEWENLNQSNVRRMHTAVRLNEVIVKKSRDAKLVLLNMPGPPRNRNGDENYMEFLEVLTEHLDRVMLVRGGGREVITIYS
RGS4 act: RGS4 potentiators or activators, primary screen, cell-based, HEK293 M3R inducible RGS4, calcium flux | B-score at 10 µM | carbachol calcium flux Fluo4; hits give low values | actives 0.92% (n = 310,000);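 active = B-score of the integrated calcium signal more than 4 SD below the library mean, with starting fluorescence not abnormally high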;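 also: negative B-score means reduced calcium response which marks RGS4 activation or potentiation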
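Test system: HEK293 cells with stable M3R and inducible RGS4; also added: carbachol at ECmax as muscarinic agonist stimulus; schedule: dye loading 30 min 37 °C, buffer rest 30 min RT; technique: kinetic calcium fluorescence imaging with Fluo4-AM dye, 2 µM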
MrgX1 ag: agonists of human MrgX1 receptor, primary screen, HEK293 cells, Fluo-4 calcium flux; Mas-related G-protein coupled receptor member X1 (Homo sapiens), Q96LB2; Fluo-4 calcium fluorescence, agonist mode; hits give high values; B-score at 10 µM; actives 0.44% (n = 310,000);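 active = calcium response B-score plate-corrected fluorescence ratio at least 3 library SD, with starting fluorescence B-score inside 5 SD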
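Material: MrgX1-expressing HEK293 cells / Dosing: compound as first of three additions / Incubation: overnight seeding, then 1 h dark dye loading / Signal: Fluo-4 NW calcium fluorescence / Evaluation: B-scored fluorescence response ratio / Benchmarks: positive and negative control wells on each plate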
MrgX1 antagonist: antagonists of human MrgX1 receptor, primary screen, HEK293 cells, Fluo-4 calcium flux | Mas-related G-protein coupled receptor member X1 (Homo sapiens), Q96LB2 | BAM8-22 antagonism; hits give low values | B-score at 10 µM | actives 1.3% (n = 310,000);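 active = calcium-response B-score plate-corrected more than 3 library SD below zero, starting fluorescence within 5 deviations, no agonist response on first addition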;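 also: peak minus trough fluorescence over baseline after final BAM8-22 challenge near maximal dose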
MrgX1 PAM: positive allosteric modulators of MrgX1, primary screen, HEK293 cells, Fluo-4 calcium flux. Mas-related G-protein coupled receptor member X1 (Homo sapiens), Q96LB2. FDSS; hits give high values. B-score at 10 µM. actives 0.63% (n = 310,000);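 active = plate-corrected calcium response at least 3 library SD above typical, normal starting fluorescence, not activating the receptor alone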;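 also: compound read alongside a low EC10 to EC30 dose of BAM8-22 agonist; peak minus trough fluorescence over baseline measured at the second addition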
KCC2 secondary: KCC2 modulators in sodium-free buffer, confirmation, cell-based, HEK293 KCC2, thallium flux, secondary assay; actives 15% (n = 3,700); FluoZin2 fluorescence; hits give high values; shares compounds with Cl transport mod; AID 1713, 2009; normalised thallium flux (F/F0 slope) at 10 µM;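 active = thallium flux slope above the same plate's solvent-only control mean plus 3 SD; inconclusive = the two replicate wells disagree; inactive = no significant difference from solvent-only control wells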
KCC2 bumet counter: thallium flux persisting under bumetanide in KCC2 cells, confirmation, counter-screen for KCC2 modulator project, cell-based, HEK293 KCC2, FluoZin2, secondary assay 3; shares compounds with Cl transport mod; HEK293-KCC2 + bumetanide/ouabain; hits give high values; normalized thallium flux at 10 µM; actives 49% (n = 3,700); AID 1714, 2009;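 active = thallium entry rate above the same plate's blocked-transporter control wells by more than 3 SD; inconclusive = the two repeat wells disagree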;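 also: raw slope of fluorescence over initial fluorescence between 10 and 20 s after thallium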
KCC2 secondary2: KCC2 modulators without ouabain present, confirmation, cell-based, HEK293 KCC2, thallium flux, FluoZin2, secondary assay 2; normalized thallium flux at 10 µM; shares compounds with Cl transport mod; actives 23% (n = 3,700); thallium flux FluoZin2 fluorescence; actives lie on both sides; F/F0 rise rate, 10–20 s post-thallium; AID 1715, 2009;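 active = thallium flux slope more than 3 SD above or below the plate's solvent-only control mean, mostly below; inconclusive = the two repeat wells disagreed; inactive = no significant shift from solvent-only controls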;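 also: raw slope with 0.1% DMSO as baseline and bumetanide as block control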
HEK counter1: thallium flux modulation in parental HEK cells, confirmation, counter-screen for KCC2 modulator project, cell-based, counterscreen 1 | shares compounds with Cl transport mod | HEK293 parental cells, thallium flux FluoZin2, ouabain; baseline-ratio fluorescence slope, 10–20 s after thallium | thallium flux rate (normalised fluorescence) at 10 µM | actives 46% (n = 3,700);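 active = thallium flux rate significantly above the same plate's solvent-only control wells, beyond their mean plus 3 SD; inconclusive = the two replicate wells gave conflicting results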
KCC2 ouabain: KCC2 inhibitors and activators, ouabain retest, confirmation, HEK-KCC2 cells | shares compounds with Cl transport mod | HEK293-KCC2, thallium flux FluoZin2 fluorescence; bidirectional: low = inhibitor, high = activator | raw Tl+ flux slope (below DMSO = inhibition, above = activation) at 10 µM | actives 48% (n = 3,700) | AID 1717, 2009;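 active = thallium flux slope beyond 3 SD from same-plate DMSO control mean in most replicates, usually higher, sometimes lower; inconclusive = repeat tests gave conflicting results; inactive = no significant difference from controls in most replicates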;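 also: slope of initial-normalized fluorescence between seconds 10 and 20 after thallium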
HEK293 Tl flux2: native HEK Tl+ uptake effects, second counter-screen – HEK cells, counterscreen 2, counter-screen for KCC2 modulator project, confirmation. thallium flux slope at 10 µM. HEK293 parental, thallium flux FluoZin-2 fluorescence slope. AID 1718, 2009. actives 33% (n = 3,700). shares compounds with Cl transport mod;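 active = thallium flux slope above the same plate's solvent-control mean plus 3 SD in both duplicate wells; inconclusive = duplicate wells that disagreed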;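 also: run without ouabain in cells lacking the KCC2 cotransporter; slope of fluorescence scaled to its starting value between 10 and 20 s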
* marks the source's active call; other numbers are inactive results; i = inactive; ? = inconclusive; / = no result given. Most compounds without a hit are left out; they make up all but 4.7% or so of the library.

SMILES | RGS4 inh | Cl transport mod | RGS4 act | MrgX1 ag | MrgX1 antagonist | MrgX1 PAM | KCC2 secondary | KCC2 bumet counter | KCC2 secondary2 | HEK counter1 | KCC2 ouabain | HEK293 Tl flux2
COC(=O)C(NC(C)=O)(Nc1sc2c(c1C(N)=O)CCCC2)C(F)(F)F (configuration not stated) | i | / | i | i | i | i | 0.0082 | 0.0059 | 0.029 | 0.0069 | 0.02 | 0.0097
CC(C)(C)Cc1nnc(NC(=O)CSc2ccccc2)s1 | i | / | i | i | i | i | / | / | / | / | / | /
O=C(NC1CCCCCC1)C1CCN(c2nc3ccccc3o2)CC1 | i | / | i | i | i | i | 0.0094 | 0.0057 | ? | 0.0042 | 0.018* | 0.011
CC(C)Cc1c2c([nH]c(=S)c1C#N)CCCC2 | i | 27* | i | i | i | i | 0.019* | 0.068* | 0.037 | 0.034* | 0.058* | 0.014*
CN(C)S(=O)(=O)c1ccc(Cl)c(C(=O)Nc2nc3ccccc3[nH]2)c1 | i | / | i | i | i | i | 0.0066 | 0.005 | 0.022* | 0.0077 | 0.013* | 0.01
O=C(O)c1ccccc1C(=O)NCCc1c(C(=O)O)[nH]c2ccc(Cl)cc12 | i | 0.14 | i | i | i | i | / | / | / | / | / | /
Cc1cccc(CNC(=O)Cn2ccc3cc(S(=O)(=O)N4CCCCCC4)ccc32)c1 | i | / | i | i | i | i | / | / | / | / | / | /
O=C(O)CC/C(=C\c1cccc(NC(=O)c2ccccc2Cl)c1)c1nc2ccccc2s1 | i | -2.3* | i | i | i | i | 0.007 | 0.0051 | ? | 0.0077 | ? | 0.012
O=c1oc(-c2ccc(F)cc2)nc2ccsc12 | i | / | i | i | i | i | 0.0061 | 0.005 | 0.032 | ? | 0.017* | 0.01
CC(=O)NNC(=O)c1sc(=S)n(C)c1C | i | -0.68 | i | i | i | i | / | / | / | / | / | /
O=C(CSc1ccc(-c2ccc(F)cc2)nn1)N1CCCc2ccccc21 | i | -3.7* | -7.4* | i | i | i | 0.0059 | 0.0038 | 0.02* | ? | 0.013* | 0.0092
CCCCC(CCC(=O)O)(C(=O)OCC)c1csc(Nc2ccc(C)cc2)n1 (configuration not stated) | i | -4.1* | i | i | i | i | 0.0052 | 0.004 | 0.025* | 0.0056* | 0.013* | ?
CC1CCC/C(=N\NC(=S)Nc2ccccc2)C1 (configuration not stated) | i | 15* | i | i | i | i | 0.014* | 0.049* | 0.033 | 0.018* | 0.035* | 0.012*
Cc1noc(C)c1S(=O)(=O)N1CCCC(C(=O)NCc2ccccc2Cl)C1 (configuration not stated) | i | / | i | i | i | i | / | / | / | / | / | /
O=C1NC(=S)N(C(=O)c2ccc(F)cc2)/C1=C/c1ccccc1 | i | 26* | i | i | -5.5* | i | 0.021* | 0.082* | ? | 0.078* | 0.056* | 0.032*
Cc1ccc2[nH]c(=S)cc(C)c2c1 | i | 21* | i | i | i | i | 0.011 | ? | 0.038 | ? | ? | 0.019*
CCc1nn(C(C)C(=O)N2CCc3ccccc3C2)c(=O)c2cc3occc3n12 (configuration not stated) | i | -5.9* | i | i | i | i | ? | 0.0041 | 0.022* | 0.0061* | 0.012* | ?
COc1ccc(-c2cc(C(F)(F)F)n3ncc(C(=O)NCc4ccco4)c3n2)cc1 | i | / | i | i | i | i | / | / | / | / | / | /
O=[N+]([O-])c1cc(Br)c(O)c(/C=N/Nc2nnnn2-c2cccc3ccccc23)c1 | i | -3.2* | i | i | i | i | 0.0073 | 0.004 | ? | ? | ? | 0.0098
CCc1c(C)sc(NC(=O)c2cc(C3CC3)on2)c1C#N | i | 3.7* | i | i | i | i | 0.008 | 0.012* | 0.029 | 0.011* | 0.022 | 0.012*
O=C(NCCOc1ccccc1)c1ccccc1Cl | i | / | i | i | i | i | / | / | / | / | / | /
CC(=O)Nc1ccc2c(c1)CCc1ccccc1-2 | i | / | i | i | i | i | / | / | / | / | / | /
CCN1C(c2ccc(F)cc2)=CS/C1=C(\C#N)c1nnc2n1-c1ccccc1SC2 | i | -5.1* | i | i | i | i | 0.0084 | 0.0048 | 0.034 | 0.0078 | 0.015* | 0.012
COc1ccc(OCC(=O)Nc2cccc(-c3nc4ccccc4[nH]3)c2)cc1 | i | 0.059 | i | i | i | i | / | / | / | / | / | /
O=C(CCCNC(=O)c1ccc(Cl)cc1)Nc1ccccc1C(F)(F)F | i | / | i | i | i | i | / | / | / | / | / | /

Source: PubChem (several laboratories)
